Results from ChEMBL document CHEMBL4513216, “Probing the Open Global Health Chemical Diversity Library for Multistage-Active Starting Points for Next-Generation Antimalarials” (ACS Infect Dis, 2020).

Test: Toxicity liver stage against HepG2, at 10uM
Type: cell-based
Set-up: test concentration 10 uM, cell line HepG2-A16-CD81EGFP
Details: human, HepG2-A16-CD81EGFP cells; read-out: INHIBITION
Procedure, shortened: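 Uninfected HepG2-A16-CD81EGFP cells, 3 × 10^3 per well, 1536-well, plated on prespotted compound at 10 μM final, parasite-free screening media added to match infected plates; puromycin 10 μM positive, DMSO 0.5% negative; run in parallel with 48 h PbLuc assay at 37 °C, 5% CO2; viability by CellTiter-Glo luminescence, normalized to controls.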

SMILES	cytotoxicity at 10 µM [%]
Cc1nc(C2(O)CCCNCC2)sc1CCOc1ccc(F)c(F)c1 (centres undefined)	-21.4
COc1c(CNCC(c2cccc(F)c2)N(C)C)c(C(C)C)nn1C (centres undefined)	-3.27
O=C(CSC1CCc2ccccc2NC1=O)NCCc1ccc(O)cc1 (centres undefined)	-4.25
Cc1ccc(CN2CCOCC3(C2)CN(c2ccc(C)s2)C(=O)CO3)o1 (centres undefined)	7.31
COc1ncccc1CNC(=O)Nc1cccnc1N1CCCC1	-10.4
CC(C)c1cc(NC2CCCN(C(=O)c3cccs3)C2)ncn1 (centres undefined)	-7.55
O=C(NCc1cccs1)[C@@H]1CC[C@@H]2[C@@H](CCN2C2CCOCC2)O1	0.37
COCc1cncc2c1CCN(C(=O)c1ccc(C#N)cc1)C2	-106
CC(C)c1ccc(C(=O)N2CCOCC2CC(=O)c2ccco2)cn1 (centres undefined)	6.93
COc1ccc(C(C)NC(=O)NCCc2ccc(C)nc2)c(OC)c1 (centres undefined)	-1.74
CN1CCN(Cc2ccccc2CNC(=O)c2cc(Cl)ccc2F)CC1	9.61
CN(CC(=O)NC1CC1)C(=O)c1csc(Br)c1	-0.872
CC(C(=O)Nc1cc(F)ccc1F)N1CCN(Cc2ncc[nH]2)CC1 (centres undefined)	-15.8
CCOC(=O)[C@@H]1[C@H]2CN(C(=O)OC)CCN2C[C@H]1c1ccccc1	6.72
CC(C)C(NC(=O)c1ccccc1F)C(=O)Nc1cnn(C)c1 (centres undefined)	-7.58
CCS(=O)(=O)N(C)CCCNC(=O)c1cc(Cl)cc2cccnc12	15
COc1cccc(N2C(=O)CC3(CCCNC3)C2=O)c1 (centres undefined)	1.52
CCn1ncc2c1CCCC2NCc1ccc2c(c1)CCO2 (centres undefined)	-4.47
COCCNC(=O)c1cc(C)nc(C2CCN(C)CC2)n1	-2.48
Cc1nc(C2CCCN2CC(=O)Nc2c(C)nn(C)c2C)no1 (centres undefined)	-3.08
Cc1cc(C2CN(CC(=O)NCc3ccco3)CCO2)ccc1F (centres undefined)	4.29
CCS(=O)(=O)N1C[C@@H]2COC[C@@H](Cc3nc(C)no3)[C@@H]2C1	9.04

SMILES	cytotoxicity at 10 µM [%]
COCCC(=O)N1CCC2(CCN(Cc3cccc(F)c3)CC2)C1	-75.9
OC[C@H]1CN(Cc2c(Cl)cncc2Cl)C[C@H]1CN1CCCCCC1	-112
COCC(=O)N1CCN(C(=O)C2CCCCC2)[C@@H](C(=O)OC)C1	1.08
Cc1cc(-c2cc3nc(C)c(C)c(NCC4COCCO4)n3n2)no1 (centres undefined)	8.97
COc1ccc(/C=C/CN2CCN(c3nccnc3C)CC2)cc1	-8.47
Cc1nc(-c2cccc(N3CCC(N4CCCC(C#N)C4)CC3)c2)cs1 (centres undefined)	6.22
C[C@H](O)c1cnn(-c2ccccc2)c1	0.503
Cc1cc(NC(=O)NCc2ccccn2)n(C)n1	2.14
Cc1noc(C)c1CN1CCCC1c1nnc2ccccn12 (centres undefined)	-1.73
Cc1nc(N)sc1C(=O)N1CCC(C(O)Cc2ccccc2)CC1 (centres undefined)	2.29
NC(c1ccc(F)cc1)c1cccs1 (centres undefined)	15.6
CCn1cnnc1CNC(=O)N(C)Cc1c(F)cccc1Cl	-5.56
O=C(c1cnc(Nc2ccccc2)nc1)N1CCS(=O)(=O)CC1	-1.01
CNC(=O)CN1CCC2(CC1)C[C@@H](O)[C@H](c1ccccc1)NC2=O	-32.2
Cc1ccc(CN2CCOC3(COCCN(S(C)(=O)=O)C3)C2)s1 (centres undefined)	10.8
CN(C)C(=O)[C@H]1C[C@H]2OCC[C@H]2N(CCOc2ccc(Cl)cc2)C1	-115
CC[C@H](C)Nc1nccc(-c2cnc3sccn3c2=O)n1	-8.72
O=C(C1CCCO1)N1CCC(n2cc(-c3ccc(F)cc3)nn2)CC1 (centres undefined)	-1.41
CCOC(=O)[C@@H]1[C@@H](c2ccccc2)CN2CCN(C(=O)N(C)C)C[C@H]12	14.8
Cc1cc(F)c(S(=O)(=O)NCC(C)(C)N)cc1F	6.65
CCN1C[C@@H]2C[C@H](C(=O)NCc3cccnc3)[C@H](C1)O2	2.01
Cc1cnn(CCNCCCOc2ccccc2)c1	-11.8

SMILES	cytotoxicity at 10 µM [%]
Cc1[nH]c(=O)[nH]c(=O)c1CN1CCCC(CCc2ccc(F)c(F)c2)C1 (centres undefined)	1.4
Cc1csc(CN2C[C@H](NC(=O)C3CCOCC3)[C@@H](C(C)C)C2)n1	6.99
NCCO[C@H]1C[C@@H](O)C12CCN(C(=O)CCOc1ccccc1)CC2	3.12
CCc1ccccc1-c1cc(C)nc(N)n1	1.12
O=c1ccc(-c2cccs2)nn1CN1CCN(c2ccccn2)CC1	-0.383
Cc1cnc(C)c(N2CCCC(CO)(Cc3ccccc3C)C2)n1 (centres undefined)	-17.2
c1cn(-c2cnc(C3CCNCC3)cn2)cn1	-5.72
CC(=O)N1CCCN(C(=O)NCCc2cc(Cl)cc(Cl)c2)CC1	4.55
Cc1cc(N2CCOC(C(F)(F)F)C2)nc(-c2ccccc2O)n1 (centres undefined)	-0.238
O=C(NCc1ccco1)c1cccc(C(=O)NCc2ccco2)n1	5.7
NC(=O)C1CCCN(c2ccc(CNC(=O)c3cc[nH]n3)cc2)C1 (centres undefined)	-3.9
O=C(CNc1cccc2c1CCCC2)Nc1ccccc1Br	11.4
COC[C@@]12CC[C@@H](N3CCOCC3)C[C@H]1CCN(c1ncccc1Cl)C2	-13.2
CS(=O)(=O)N1CCOCC2(CN(Cc3ccco3)CCO2)C1 (centres undefined)	-5.04
OCCN1CCN(Cc2cnc3c(-c4ccccc4)cnn3c2)CC1	-2.72
c1cncc(COCc2nnc3n2CCN(Cc2ccco2)C3)c1	-4.04
Cn1cnnc1C1CCN(c2nc3ccccc3o2)CC1	14.1
Cc1nnc([C@@H]2CC[C@@H]3[C@@H](CCN3S(C)(=O)=O)O2)o1	-79.1
O=C(O)c1sccc1Oc1ccc(NC(=O)C2CC2)cc1	-4.77
Cc1cccc(CCC(=O)Nc2cccnc2N2CCC(O)CC2)c1	-2.25
Nc1ccc(CC2COc3ccccc3C2)cn1 (centres undefined)	0.541
Cc1nn(C)c(Cl)c1C1CCCN1C(=O)c1ccoc1C (centres undefined)	-8.18

SMILES	cytotoxicity at 10 µM [%]
CN(Cc1ccc2nsnc2c1)C(=O)Cn1ncc(N(C)C)cc1=O	3.67
CCCn1ncc(C(=O)N(C)Cc2cc(C3CC3)[nH]n2)c1C	-4.65
COc1ccc(CN2CCn3c(CO)nnc3C2)cc1CN1CCCC1	-24.5
Cc1ccc(C(=O)N2CC3(CCNCC3)c3cc(Cl)ccc32)cn1	1.61
O=C(c1cnccn1)N1CCC(CN2CCOCC2)CC1	4.55
Cc1nc(CN2CCCN(c3nccs3)CC2)no1	-3.62
Cc1nc(C)c(C(=O)N2CCCc3c(F)cccc32)o1	-6.75
Cc1cc(C(=O)N2C[C@@H]3COC[C@]3(CN(C)C)C2)sc1C	-146
CCCNC(=O)C1(CC2CC(c3ccccc3OC)=NO2)CCOCC1 (centres undefined)	21.8
c1ccc(-n2nnnc2NCc2ccc3c(c2)OCO3)cc1	29.5
CCN(CC1CCOC1)C(=O)c1ccccc1NS(=O)(=O)CC (centres undefined)	-7.4
Cn1ccc2ccc(C(=O)N3CCN(C(=O)OC(C)(C)C)CC3)cc21	18.1
O=C(c1ccc(F)c(F)c1)N1CCN2CCCC2C1 (centres undefined)	-7.09
CN(C)C1Cc2ccccc2N(S(=O)(=O)c2cccc(C#N)c2)C1 (centres undefined)	9.89
CC1CN(C(=O)c2cc(=O)[nH]c3ccc(F)cc23)CCO1 (centres undefined)	19.3
Cc1nc(C2CCCN(C(=O)CCCn3cccn3)C2)sc1C (centres undefined)	-0.317
O=C(c1cnccn1)N1CCc2ncnc(-c3cccnc3)c2CC1	-3.8
Cc1n[nH]c(C)c1-c1nccnc1CC1CCN(C(C)C)CC1	-5.36
COc1ccc(N2CCC(NS(=O)(=O)N(C)C(C)C)CC2)cc1	6.62
CCCN1CCC(CC(=O)NCCc2nc(C)cc(C)n2)CC1	-13.7
O=C(CCc1cscn1)N1CCCC(c2ccn[nH]2)C1 (centres undefined)	-9.14
O=C(N[C@H]1CN[C@H]2CCCO[C@H]21)c1ccno1	-6.92

SMILES	cytotoxicity at 10 µM [%]
NC(=O)CSc1nccc(-c2ccc3c(c2)OCO3)n1	-7.38
CCC(=O)N1CCC2(CC1)c1nc[nH]c1CCN2S(C)(=O)=O	-11.4
COc1ccc(-n2ccc(C(=O)N(C)C(C)C3(C)CC3)n2)cc1 (centres undefined)	-2.41
Cc1cc(=O)n(CC(=O)NCC2CCCO2)c(-c2ccccc2)n1 (centres undefined)	-14.6
Cc1c(C(=O)NCC2CCN(Cc3c[nH]cn3)C2)[nH]c2ccccc12 (centres undefined)	-9.8
CN(C)C(=O)N1CCCC2(CCN(Cc3ccc(Cl)c(F)c3)C2)C1 (centres undefined)	7.07
CC(C)(C)C(=O)N1CCC(c2nc(O)cc(-c3ccccn3)n2)CC1	-1.13
Cc1ncsc1CN1CCO[C@H]2[C@H](Oc3ccccn3)CC[C@@H]21	-0.762
Cn1cnc2c(N3CCCC3)nc(C3CCNCC3)cc21	-9.74
Cc1nc(O)cc(CN2CCC=C(CN(C)C(=O)c3ccco3)C2)n1	8.82
O=C(c1cccs1)N1CC(Oc2ccccc2Cl)C1	6.89
CCC[C@H]1CN(c2nccc(OC)n2)C[C@@H]1NS(=O)(=O)N(C)C	-140
Cc1cccc(=O)n1CCC(=O)N1CCC2(CC1)OCCCC2O (centres undefined)	-1.95
CN(Cc1ccsc1)C(=O)c1cccc(NS(C)(=O)=O)c1	-5.72
O[C@H]1[C@H](NCCc2ccccn2)c2ccccc2C12CCNCC2	13.7
CC(C)N1CCC(NCc2cccnc2N(C)Cc2ccccc2)CC1	21
O=C(CN1C=Nc2ccccc2S1(=O)=O)NC1CCCCC1	4.75
O=C(N[C@@H]1CN(Cc2cccc(F)c2)C[C@H]1O)c1cscn1	-4.66
CC(C)(C)c1nnc(CN2CCC(c3cc4ccccc4[nH]3)CC2)o1	24.3
Cc1noc(C)c1CN1CCOC2(CCCN(c3nccs3)C2)C1 (centres undefined)	2.39
CC(C)(C)C(=O)N1CCC2(COCc3cnc(N4CCOCC4)nc32)C1 (centres undefined)	-14.2
